Measurements: ChEMBL document CHEMBL3046604, “Synthesis and fungistatic activity of new groups of 2,4-dihydroxythiobenzoyl derivatives against phytopathogenic fungi” (J Agric Food Chem, 2003)

Legend:
Rhizoctonia solani [1] = assay: Fungistatic activity against Rhizoctonia solani assessed as mycelial growth inhibition at 200 ug/ml after 4 to 8 days relative to control; type: functional; settings: read-out: GI
Method in brief: (§1)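 Compound solutions or suspensions were diluted into PDA agar to final 200 or 20 µg/mL and poured into Petri dishes. Once the agar set, mycelium-covered agar disks of the fungus were placed at three sites on the surface. Linear colony growth was measured after 4-8 days, depending on the culture. Inhibition J = [(C − T)/C] × 100 versus untreated control, reported on a four-degree scale.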

Phytophthora cactorum [2] = assay: Fungistatic activity against Phytophthora cactorum assessed as mycelial growth inhibition at 200 ug/ml after 4 to 8 days relative to control; type: functional; settings: read-out: GI; method in brief: as §1
Alternaria alternata [3] = assay: Fungistatic activity against Alternaria alternata assessed as mycelial growth inhibition at 200 ug/ml after 4 to 8 days relative to control; type: functional; settings: read-out: GI; method in brief: as §1
Botrytis cinerea [4] = assay: Fungistatic activity against Botryotinia fuckeliana assessed as mycelial growth inhibition at 20 ug/ml after 4 to 8 days relative to control; type: functional; settings: read-out: GI; method in brief: as §1
Phytophthora cactorum [5] = assay: Fungistatic activity against Phytophthora cactorum assessed as mycelial growth inhibition at 20 ug/ml after 4 to 8 days relative to control; type: functional; settings: read-out: GI; method in brief: as §1
[6] = Lipophilicity, log K of the compound in methanol-water mixture by HPLC; type: physicochemical
Method in brief: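 Reversed-phase HPLC on a Hypersil BDS C18 column (5 µm, 150 × 4.6 mm) with UV detection at 320 nm. Samples were dissolved in methanol. Mobile phase was methanol at varying volume fractions in 10 mM acetate buffer pH 4, run at 1 mL/min and room temperature. Dead time was taken from injection of acetone dissolved in water.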

Blumeria graminis [7] = assay: Fungistatic activity against Blumeria graminis infested wheat seedling assessed as inhibition of fungal infection at 500 ug/ml applied as spray after 7 to 14 days under green house conditions relative to control; type: functional
Method in brief: (§2)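 Greenhouse test on healthy wheat seedlings with Erysiphe graminis. At the well-developed first-leaf stage, plants were sprayed with compound solution at 1000 or 500 µg/mL, 10 mL of solution per treatment, with three repeats in 9 cm paraffin cups.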

Fusarium culmorum [8] = assay: Fungistatic activity against Fusarium culmorum assessed as mycelial growth inhibition at 20 ug/ml after 4 to 8 days relative to control; type: functional; settings: read-out: GI; method in brief: as §1
Fusarium culmorum [9] = assay: Fungistatic activity against Fusarium culmorum assessed as mycelial growth inhibition at 200 ug/ml after 4 to 8 days relative to control; type: functional; settings: read-out: GI; method in brief: as §1
Rhizoctonia solani [10] = assay: Fungistatic activity against Rhizoctonia solani assessed as mycelial growth inhibition at 20 ug/ml after 4 to 8 days relative to control; type: functional; settings: read-out: GI; method in brief: as §1
Botrytis cinerea [11] = assay: Fungistatic activity against Botryotinia fuckeliana assessed as mycelial growth inhibition at 200 ug/ml after 4 to 8 days relative to control; type: functional; settings: read-out: GI; method in brief: as §1
Blumeria graminis [12] = assay: Fungistatic activity against Blumeria graminis infested wheat seedling assessed as inhibition of fungal infection at 1000 ug/ml applied as spray after 7 to 14 days under green house conditions relative to control; type: functional; method in brief: as §2
Alternaria alternata [13] = assay: Fungistatic activity against Alternaria alternata assessed as mycelial growth inhibition at 20 ug/ml after 4 to 8 days relative to control; type: functional; settings: read-out: GI; method in brief: as §1

| log K [6] | Structure (SMILES) | inhibition of growth at 200 µg/mL (Rhizoctonia solani [1]) [%] | inhibition of growth at 200 µg/mL (Phytophthora cactorum [2]) [%] | inhibition of growth at 200 µg/mL (Alternaria alternata [3]) [%] | inhibition of growth at 20 µg/mL (Botrytis cinerea [4]) [%] | inhibition of growth at 20 µg/mL (Phytophthora cactorum [5]) [%] | inhibition at 500 µg/mL (Blumeria graminis [7]) [%] | inhibition of growth at 20 µg/mL (Fusarium culmorum [8]) [%] | inhibition of growth at 200 µg/mL (Fusarium culmorum [9]) [%] | inhibition of growth at 20 µg/mL (Rhizoctonia solani [10]) [%] | inhibition of growth at 200 µg/mL (Botrytis cinerea [11]) [%] | inhibition at 1000 µg/mL (Blumeria graminis [12]) [%] | inhibition of growth at 20 µg/mL (Alternaria alternata [13]) [%] |
| --- | --- | --- | --- | --- | --- | --- | --- | --- | --- | --- | --- | --- | --- |
| 0.373 | N#CCc1nn(-c2ccccc2)c(NC(=S)c2ccc(O)cc2O)c1C#N | 21 | 61 | 41 | 0 | 0 | 0 | 0 | 0 | 0 | 21 | 21 | 0 |
| 0.035 | Oc1ccc(C(=S)Nc2cc(C(F)(F)F)ccc2N2CCOCC2)c(O)c1 | 0 | 41 | 21 | 0 | 0 | 0 | 0 | 21 | 0 | 21 | 0 | 0 |
| 1.305 | Oc1ccc(C(=S)Nc2ccc(Oc3ccccc3)cc2)c(O)c1 | 21 | 21 | 41 | 0 | 0 | 0 | 0 | 0 | 0 | 0 | 0 | 0 |
| 0.446 | Oc1ccc(C(=S)Nc2ccccc2Sc2ccc(Cl)cc2)c(O)c1 | 21 | 0 | 41 | 0 | 0 | 0 | 0 | 21 | 0 | 0 | 0 | 0 |
| 0.423 | Oc1ccc(C(=S)Nc2ccc(OCc3ccccc3)cc2)c(O)c1 | 41 | 41 | 61 | 21 | 0 | 0 | 0 | 21 | 0 | 61 | 21 | 0 |
| 0.118 | Oc1ccc(C(=S)Nc2ccccc2-c2ccccc2)c(O)c1 | 61 | 81 | 61 | 0 | 41 | 0 | 0 | 61 | 0 | 61 | 21 | 0 |
| 0.378 | Oc1ccc(C(=S)n2c(Cl)nc3ccccc32)c(O)c1 | 81 | 81 | 81 | 0 | 21 | 0 | 0 | 81 | 21 | 81 | 41 | 21 |
| -0.302 | CC(C)(C)c1cc(NC(=S)c2ccc(O)cc2O)no1 | 41 | 61 | 61 | 0 | 0 | 0 | 21 | 61 | 0 | 41 | 21 | 21 |
